In ChEMBL document CHEMBL1240329, “Identification and mechanistic characterization of low-molecular-weight inhibitors for HuR” (Nat Chem Biol, 2007):
The source made the active and inactive calls. The calls are words filed in the database; no cut-off is given here.

How the values were obtained:
[1] = target: T1, ELAV-like protein 1 (Homo sapiens, UniProt Q15717); test: Inhibition of recombinant HuR RRM1/RRM2 domain assessed as protein dimerization with TMR-labeled A/U-rich element of TNFalpha by confocal fluctuation spectroscopy
[2] = tested on: Monocyte; test: Inhibition of COX-2 gene expression in LPS/INF-gamma-stimulated human primary monocytes by RT-PCR analysis
[3] = tested on: Monocyte; test: Inhibition of COX-2 expression in LPS/INF-gamma-stimulated human primary monocytes by ELISA; type: functional
[4] = tested on: Monocyte; test: Inhibition of IL-6 expression in LPS/INF-gamma-stimulated human primary monocytes by ELISA; type: functional
[5] = target: T1, ELAV-like protein 1; test: Inhibition of recombinant HuR RRM1/RRM2 domain assessed as protein interaction with TMR-labeled A/U-rich element of TNFalpha by confocal fluctuation spectroscopy
Outline: (§1)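 Binding followed as fluorescence anisotropy by 2D-FIDA, converted to fraction bound. Inhibition curves simulated from the fitted HuR–RNA Kd, with actual RNA, HuR and compound levels as boundary conditions. Ten measurements averaged; at least three independent experiments.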

[6] = tested on: PBMC; test: Inhibition of HuR in anti-CD3 and anti-CD28-stimulated human PBMC assessed as reduction of cytoplasmic protein level at 25 uM after 48 hrs by confocal microscopy; type: functional, cell-based
[7] = Cytotoxicity against human PBMC assessed as cell viability at 25 uM after 48 hrs relative control; type: cell-based; conditions: read-out: Activity
Outline: (§2)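 Freshly isolated human PBMCs activated with soluble anti-CD3 plus anti-CD28 and exposed to compound for 48 h. Viability expressed as percent of DMSO control.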

[8] = tested on: Monocyte; test: Inhibition of IL1-beta gene expression in LPS/INF-gamma-stimulated human primary monocytes by RT-PCR analysis
[9] = target: T1, ELAV-like protein 1; test: Inhibition of recombinant full length HuR assessed as inhibition of protein-IL-2 A/U-rich element interaction-associated release of particle number at 2 uM by 2D-FIDA
[10] = tested on: Monocyte; test: Inhibition of IL-6 gene expression in LPS/INF-gamma-stimulated human primary monocytes by RT-PCR analysis
[11] = tested on: Monocyte; test: Inhibition of IL1-beta expression in LPS/INF-gamma-stimulated human primary monocytes by ELISA; type: functional
[12] = target: T1, ELAV-like protein 1; test: Inhibition of recombinant HuR RRM1/RRM2 domain assessed as protein interaction with TMR-labeled A/U-rich element of IL-2 by confocal fluctuation spectroscopy; outline: as §1
[13] = target: T1, ELAV-like protein 1; test: Inhibition of recombinant HuR RRM1/RRM2 domain assessed as protein dimerization with TMR-labeled A/U-rich element of IL-2 by confocal fluctuation spectroscopy
[14] = target: Myosin light chain kinase, smooth muscle (Homo sapiens, UniProt Q15746); test: Inhibition of MYLK
[15] = target: T1, ELAV-like protein 1; test: Binding affinity recombinant HuR RRM1/RRM2 domain by confocal fluctuation spectroscopy; outline: as §1
[16] = tested on: PBMC; test: Inhibition of HuR in anti-CD3 and anti-CD28-stimulated human PBMC assessed as reduction of cytoplasmic protein level after 48 hrs by confocal microscopy; type: functional, cell-based
[17] = tested on: Monocyte; test: Inhibition of COX-2 expression in LPS/INF-gamma-stimulated human primary monocytes up to 30 uM by ELISA; type: functional
[18] = Cytotoxicity against human PBMC assessed as cell viability at 50 uM after 48 hrs relative control; type: cell-based; conditions: read-out: Activity; outline: as §2
[19] = tested on: Monocyte; test: Inhibition of IL-6 gene expression in LPS/INF-gamma-stimulated human primary monocytes up to 30 uM by RT-PCR analysis; type: functional
[20] = tested on: Monocyte; test: Inhibition of IL1-beta gene expression in LPS/INF-gamma-stimulated human primary monocytes up to 30 uM by RT-PCR analysis; type: functional
[21] = tested on: Monocyte; test: Inhibition of IL-6 expression in LPS/INF-gamma-stimulated human primary monocytes up to 30 uM by ELISA; type: functional
[22] = tested on: Monocyte; test: Inhibition of COX-2 gene expression in LPS/INF-gamma-stimulated human primary monocytes up to 30 uM by RT-PCR analysis; type: functional
[23] = tested on: Monocyte; test: Inhibition of IL1-beta expression in LPS/INF-gamma-stimulated human primary monocytes up to 30 uM by ELISA; type: functional

T1 sequence (Q15717 whole entry, the tested form may be a part): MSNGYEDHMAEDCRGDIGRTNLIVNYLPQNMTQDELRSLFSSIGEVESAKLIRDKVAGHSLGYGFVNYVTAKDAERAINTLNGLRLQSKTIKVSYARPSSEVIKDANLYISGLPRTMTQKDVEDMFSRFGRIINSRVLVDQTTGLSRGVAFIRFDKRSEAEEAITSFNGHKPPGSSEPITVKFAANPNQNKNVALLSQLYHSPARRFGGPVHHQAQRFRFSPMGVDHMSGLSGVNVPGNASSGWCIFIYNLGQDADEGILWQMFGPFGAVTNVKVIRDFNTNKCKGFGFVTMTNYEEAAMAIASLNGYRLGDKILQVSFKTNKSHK
Chain of Myosin light chain kinase, smooth muscle (Q15746 whole entry, the tested form may be a part): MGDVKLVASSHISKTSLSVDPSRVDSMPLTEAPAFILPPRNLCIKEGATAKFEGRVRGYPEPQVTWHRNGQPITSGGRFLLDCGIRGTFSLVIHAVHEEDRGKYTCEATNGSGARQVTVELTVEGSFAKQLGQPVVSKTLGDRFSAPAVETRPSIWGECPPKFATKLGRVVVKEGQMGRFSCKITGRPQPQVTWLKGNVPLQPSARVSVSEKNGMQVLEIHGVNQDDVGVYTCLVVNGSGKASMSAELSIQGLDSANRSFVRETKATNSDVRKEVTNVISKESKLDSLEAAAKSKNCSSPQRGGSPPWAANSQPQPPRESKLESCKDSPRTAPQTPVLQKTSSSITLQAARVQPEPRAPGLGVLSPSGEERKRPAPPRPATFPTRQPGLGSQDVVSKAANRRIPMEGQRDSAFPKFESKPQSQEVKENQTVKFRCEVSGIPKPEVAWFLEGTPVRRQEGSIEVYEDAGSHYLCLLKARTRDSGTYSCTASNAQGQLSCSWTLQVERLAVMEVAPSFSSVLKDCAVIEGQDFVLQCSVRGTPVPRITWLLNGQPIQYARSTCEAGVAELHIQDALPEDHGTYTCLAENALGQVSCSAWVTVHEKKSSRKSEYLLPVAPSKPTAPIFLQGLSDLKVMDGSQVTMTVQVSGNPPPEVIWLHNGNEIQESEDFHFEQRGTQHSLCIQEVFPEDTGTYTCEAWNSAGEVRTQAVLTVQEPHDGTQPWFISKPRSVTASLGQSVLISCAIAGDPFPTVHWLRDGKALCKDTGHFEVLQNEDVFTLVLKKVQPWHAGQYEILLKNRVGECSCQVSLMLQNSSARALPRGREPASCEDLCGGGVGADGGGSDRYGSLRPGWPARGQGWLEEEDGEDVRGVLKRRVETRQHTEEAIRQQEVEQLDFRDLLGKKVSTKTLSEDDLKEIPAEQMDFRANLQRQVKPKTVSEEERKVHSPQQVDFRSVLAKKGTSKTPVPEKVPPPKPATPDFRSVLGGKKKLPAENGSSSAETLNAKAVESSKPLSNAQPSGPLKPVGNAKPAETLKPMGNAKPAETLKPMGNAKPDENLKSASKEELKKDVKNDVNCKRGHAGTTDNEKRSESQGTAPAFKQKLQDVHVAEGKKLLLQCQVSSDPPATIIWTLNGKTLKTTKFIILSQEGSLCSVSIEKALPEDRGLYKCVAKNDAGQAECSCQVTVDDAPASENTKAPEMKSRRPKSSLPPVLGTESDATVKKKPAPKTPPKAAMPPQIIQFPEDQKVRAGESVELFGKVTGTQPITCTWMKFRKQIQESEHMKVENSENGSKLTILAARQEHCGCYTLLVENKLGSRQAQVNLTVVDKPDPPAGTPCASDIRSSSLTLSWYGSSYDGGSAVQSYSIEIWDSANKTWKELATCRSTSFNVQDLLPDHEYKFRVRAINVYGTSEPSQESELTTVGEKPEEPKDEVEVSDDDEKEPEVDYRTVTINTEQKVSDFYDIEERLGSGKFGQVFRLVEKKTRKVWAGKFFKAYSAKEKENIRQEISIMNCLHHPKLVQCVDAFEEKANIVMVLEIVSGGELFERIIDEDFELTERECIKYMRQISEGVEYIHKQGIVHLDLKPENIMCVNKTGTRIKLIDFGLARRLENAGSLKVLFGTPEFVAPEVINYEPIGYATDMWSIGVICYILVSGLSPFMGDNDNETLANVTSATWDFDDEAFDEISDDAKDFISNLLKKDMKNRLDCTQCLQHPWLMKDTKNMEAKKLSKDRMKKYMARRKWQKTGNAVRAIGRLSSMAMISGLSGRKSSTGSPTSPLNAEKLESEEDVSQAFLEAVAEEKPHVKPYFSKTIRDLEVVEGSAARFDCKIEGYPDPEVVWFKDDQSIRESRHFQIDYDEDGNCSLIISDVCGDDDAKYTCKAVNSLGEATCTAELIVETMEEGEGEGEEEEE

Cc1occ2c1C(=O)c1c(O)ccc(O)c1C2
Kd [1]: 0.1 nM | IC50 [2]: 2100 nM | inhibition [3]: Dose-dependent effect | inhibition [4]: Dose-dependent effect | Kd [5]: 14 nM | inhibition [6]: inactive | viability at 48 h, 25 µM [7]: 94% | IC50 [8]: 3700 nM | inhibition [9]: Active | IC50 [10]: 2400 nM | inhibition [11]: Dose-dependent effect | Kd [12]: 230 nM | Kd [13]: 0.1 nM | IC50 [14]: 10000 nM | Kd [15]: 420 nM

Cc1cc(O)c2c(O)cccc2c1-c1cc(=O)cc(O)o1 [DEHYDROMUTACTIN]
inhibition [16]: Dose-dependent effect | inhibition [17]: inactive | viability at 48 h, 50 µM [18]: 97% | inhibition [19]: inactive | inhibition [20]: inactive | inhibition [21]: inactive | inhibition [11]: inactive | inhibition [22]: inactive | inhibition [23]: inactive

Cc1cc(O)cc2oc(Cc3cc(O)cc(=O)o3)cc(=O)c12
inhibition [17]: inactive | inhibition [19]: inactive | inhibition [21]: inactive | inhibition [11]: inactive | inhibition [22]: inactive | inhibition [23]: inactive

Cc1cc(O)cc2cc3c(c(O)c12)C(=O)CCC3O (stereo unspecified)
inhibition [16]: inactive
